≈ marks a conversion by molar mass, not a printed value.
Key:
Acinetobacter baumannii [1] = experiment: Antibacterial activity against Acinetobacter baumannii AYE assessed as bacterial growth inhibition incubated for overnight by microbroth dilution method; format: functional
How it was run: (§1)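 Broth microdilution in Tryptic Soy Broth. DMSO stocks were diluted in TSB as 2-fold series. Overnight TSB cultures were back-diluted to OD 0.01 and mixed 1:1 with compound. Incubation was overnight at 37 °C. MIC was the lowest concentration without visible growth (<0.1 OD600). DMSO vehicle was checked at equivalent concentrations.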

Pseudomonas aeruginosa [2] = experiment: Synergistic antibacterial activity against Pseudomonas aeruginosa PAO1 assessed as fold change in novobiocin MIC at <=0.25 times MIC incubated for overnight by microbroth dilution checkerboard assay relative to novobiocin alone; format: functional
How it was run: (§2)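 Checkerboard microdilution in Tryptic Soy Broth, run like the MIC assay. Overnight TSB cultures were back-diluted to OD 0.01 and added 1:1 to the combined two-fold series of both agents, then incubated overnight at 37 °C. Growth/no-growth was called at <0.1 OD600. MICs alone were read on the same plates. FIC index came from the most synergistic well; three independent repeats, mean ± SD.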

Acinetobacter baumannii [3] = experiment: Synergistic antibacterial activity against Acinetobacter baumannii ATCC 17978 assessed as fold change in novobiocin MIC at <=0.25 times MIC incubated for overnight by microbroth dilution checkerboard assay relative to novobiocin alone; format: functional
How it was run: (§3)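 Checkerboard microdilution under MIC conditions (TSB, overnight, 37 °C). Two-fold series of each agent were combined on one plate before bacteria were added, and single-agent MICs were measured on the same plate. FIC = sum of combination MIC/alone MIC for each agent, taken from the most synergistic well. Three independent repeats, mean ± SD. ≤0.5 was taken as strong synergy and 0.5–<1 as weak.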

Escherichia coli [4] = experiment: Synergistic antibacterial activity against Escherichia coli NCTC 12923 assessed as fold change in rifampicin MIC at <=0.25 times MIC incubated for overnight by microbroth dilution checkerboard assay relative to rifampicin alone; format: functional; how it was run: as §3
Klebsiella pneumoniae [5] = experiment: Antibacterial activity against ESBL Klebsiella pneumoniae NCTC 13368 assessed as bacterial growth inhibition incubated for overnight by microbroth dilution method
Escherichia coli [6] = experiment: Synergistic antibacterial activity against Escherichia coli NCTC 12923 assessed as rifampicin MIC at <=0.25 times MIC incubated for overnight by microbroth dilution checkerboard assay; format: functional; how it was run: as §3
Klebsiella pneumoniae [7] = experiment: Synergistic antibacterial activity against […] Klebsiella pneumoniae M6 assessed as novobiocin MIC at <=0.25 times MIC incubated for overnight by microbroth dilution checkerboard assay; format: functional
How it was run: (§4)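 Checkerboard run under the MIC conditions (TSB, overnight, 37 °C). Antibiotic and lipoguanidine 2-fold series were combined on one plate before bacteria were added. Growth/no-growth was scored as for the MIC (<0.1 OD600). Single-agent MICs were measured on the same plates. Three independent repeats were done.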

Acinetobacter baumannii [8] = experiment: Synergistic antibacterial activity against Acinetobacter baumannii ATCC 17978 assessed as fold change in rifampicin MIC at <=0.25 times MIC incubated for overnight by microbroth dilution checkerboard assay relative to rifampicin alone; format: functional; how it was run: as §3
Erythrocyte = experiment: Hemolytic activity in human Red blood cells at 512 microg/ml measured after 1 hrs by absorbance based assay; format: toxicity, cell-based; settings: dose 512 µg/ml
How it was run: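 Titrations in PBS were incubated with freshly collected human red blood cells for 1 h at 37 °C. Controls were 0.1% Triton-X-100 (full lysis) and PBS alone (no lysis). After centrifugation, supernatant OD550 was read. % haemolysis = (AP−AB)/(AC−AB)×100. Data are means and standard error of three biological replicates.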

Pseudomonas aeruginosa [9] = experiment: Synergistic antibacterial activity against Pseudomonas aeruginosa NCTC 13437 assessed as novobiocin MIC at <=0.25 times MIC incubated for overnight by microbroth dilution checkerboard assay; format: functional; how it was run: as §2
Acinetobacter baumannii [10] = experiment: Synergistic antibacterial activity against Acinetobacter baumannii ATCC 17978 assessed as novobiocin MIC at <=0.25 times MIC incubated for overnight by microbroth dilution checkerboard assay; format: functional; how it was run: as §3
Klebsiella pneumoniae [11] = experiment: Antibacterial activity against Klebsiella pneumoniae M6 assessed as bacterial growth inhibition incubated for overnight by microbroth dilution method
Escherichia coli [12] = experiment: Antibacterial activity against Escherichia coli NCTC 12923 assessed as bacterial growth inhibition incubated for overnight by microbroth dilution method; format: functional; how it was run: as §1
Acinetobacter baumannii [13] = experiment: Synergistic antibacterial activity against Acinetobacter baumannii ATCC 17978 assessed as rifampicin MIC at <=0.25 times MIC incubated for overnight by microbroth dilution checkerboard assay; format: functional; how it was run: as §3
Klebsiella pneumoniae [14] = experiment: Synergistic antibacterial activity against […] Klebsiella pneumoniae NCTC 13368 assessed as novobiocin MIC at <=0.25 times MIC incubated for overnight by microbroth dilution checkerboard assay; format: functional; how it was run: as §4
Acinetobacter baumannii [15] = experiment: Synergistic antibacterial activity against Acinetobacter baumannii AYE assessed as rifampicin MIC at <=0.25 times MIC incubated for overnight by microbroth dilution checkerboard assay; format: functional; how it was run: as §3
Escherichia coli [16] = experiment: Synergistic antibacterial activity against Escherichia coli NCTC 12923 assessed as fold change in novobiocin MIC at <=0.25 times MIC incubated for overnight by microbroth dilution checkerboard assay relative to novobiocin alone; format: functional; how it was run: as §3
Pseudomonas aeruginosa [17] = experiment: Synergistic antibacterial activity against Pseudomonas aeruginosa PAO1 assessed as rifampicin MIC at <=0.25 times MIC incubated for overnight by microbroth dilution checkerboard assay; format: functional; how it was run: as §2
Acinetobacter baumannii [18] = experiment: Synergistic antibacterial activity against Acinetobacter baumannii AYE assessed as fold change in novobiocin MIC at <=0.25 times MIC incubated for overnight by microbroth dilution checkerboard assay relative to novobiocin alone; format: functional; how it was run: as §3
Pseudomonas aeruginosa [19] = experiment: Synergistic antibacterial activity against Pseudomonas aeruginosa PAO1 assessed as novobiocin MIC at <=0.25 times MIC incubated for overnight by microbroth dilution checkerboard assay; format: functional; how it was run: as §2
Escherichia coli [20] = experiment: Synergistic antibacterial activity against Escherichia coli NCTC 12923 assessed as novobiocin MIC at <=0.25 times MIC incubated for overnight by microbroth dilution checkerboard assay; format: functional; how it was run: as §3
Pseudomonas aeruginosa [21] = experiment: Synergistic antibacterial activity against Pseudomonas aeruginosa NCTC 13437 assessed as rifampicin MIC at <=0.25 times MIC incubated for overnight by microbroth dilution checkerboard assay; format: functional; how it was run: as §2
Klebsiella pneumoniae [22] = experiment: Synergistic antibacterial activity against […] Klebsiella pneumoniae M6 assessed as rifampicin MIC at <=0.25 times MIC incubated for overnight by microbroth dilution checkerboard assay; format: functional; how it was run: as §4
Klebsiella pneumoniae [23] = experiment: Synergistic antibacterial activity against Klebsiella pneumoniae M6 assessed as fold change in novobiocin MIC at <=0.25 times MIC incubated for overnight by microbroth dilution checkerboard assay relative to novobiocin alone; format: functional; how it was run: as §3
Acinetobacter baumannii [24] = experiment: Synergistic antibacterial activity against Acinetobacter baumannii AYE assessed as fold change in rifampicin MIC at <=0.25 times MIC incubated for overnight by microbroth dilution checkerboard assay relative to rifampicin alone; format: functional; how it was run: as §3
Klebsiella pneumoniae [25] = experiment: Synergistic antibacterial activity against Klebsiella pneumoniae NCTC 13368 assessed as rifampicin MIC at <=0.25 times MIC incubated for overnight by microbroth dilution checkerboard assay; format: functional; how it was run: as §3
Klebsiella pneumoniae [26] = experiment: Synergistic antibacterial activity against Klebsiella pneumoniae NCTC 13368 assessed as fold change in rifampicin MIC at <=0.25 times MIC incubated for overnight by microbroth dilution checkerboard assay relative to rifampicin alone; format: functional; how it was run: as §4
Pseudomonas aeruginosa [27] = experiment: Synergistic antibacterial activity against Pseudomonas aeruginosa NCTC 13437 assessed as fold change in novobiocin MIC at <=0.25 times MIC incubated for overnight by microbroth dilution checkerboard assay relative to novobiocin alone; format: functional; how it was run: as §3
Pseudomonas aeruginosa [28] = experiment: Synergistic antibacterial activity against Pseudomonas aeruginosa NCTC 13437 assessed as fold change in rifampicin MIC at <=0.25 times MIC incubated for overnight by microbroth dilution checkerboard assay relative to rifampicin alone; format: functional; how it was run: as §2
Pseudomonas aeruginosa [29] = experiment: Antibacterial activity against Pseudomonas aeruginosa PAO1 assessed as bacterial growth inhibition incubated for overnight by microbroth dilution method; format: functional; how it was run: as §1
Acinetobacter baumannii [30] = experiment: Synergistic antibacterial activity against Acinetobacter baumannii AYE assessed as novobiocin MIC at <=0.25 times MIC incubated for overnight by microbroth dilution checkerboard assay; format: functional; how it was run: as §3
Klebsiella pneumoniae [31] = experiment: Synergistic antibacterial activity against Klebsiella pneumoniae NCTC 13368 assessed as fold change in novobiocin MIC at <=0.25 times MIC incubated for overnight by microbroth dilution checkerboard assay relative to novobiocin alone; format: functional; how it was run: as §3
Pseudomonas aeruginosa [32] = experiment: Synergistic antibacterial activity against Pseudomonas aeruginosa PAO1 assessed as fold change in rifampicin MIC at <=0.25 times MIC incubated for overnight by microbroth dilution checkerboard assay relative to rifampicin alone; format: functional; how it was run: as §2
Pseudomonas aeruginosa [33] = experiment: Antibacterial activity against Pseudomonas aeruginosa NCTC 13437 assessed as bacterial growth inhibition incubated for overnight by microbroth dilution method; format: functional; how it was run: as §1
Acinetobacter baumannii [34] = experiment: Antibacterial activity against Acinetobacter baumannii ATCC 17978 assessed as bacterial growth inhibition incubated for overnight by microbroth dilution method; format: functional; how it was run: as §1

In the case of `CCCCCCCCCCNC(=N)NCCCCNC(=N)N`, the MIC (Acinetobacter baumannii [1]) was over 128 µg/mL, the “fold change (FC)” value (Pseudomonas aeruginosa [2]) was “>=4” and the “fold change (FC)” value (Acinetobacter baumannii [3]) was “>=4”. For the same compound, the “fold change (FC)” value (Escherichia coli [4]) was “>=4”, the MIC (Klebsiella pneumoniae [5]) was over 128 µg/mL and the MIC (Escherichia coli [6]) was at most 0.125 µg/mL. The MIC (Klebsiella pneumoniae [7]) was 1 µg/mL, the “fold change (FC)” value (Acinetobacter baumannii [8]) was “>=4” and the Activity (Erythrocyte) was “Toxic”. The MIC (Pseudomonas aeruginosa [9]) was 4 µg/mL, the MIC (Acinetobacter baumannii [10]) was 0.125 µg/mL and the MIC (Klebsiella pneumoniae [11]) was over 128 µg/mL. For the same compound, the MIC (Escherichia coli [12]) was 64 µg/mL (≈ 205 µM), the MIC (Acinetobacter baumannii [13]) was at most 0.125 µg/mL and the MIC (Klebsiella pneumoniae [14]) was 8 µg/mL. The MIC (Acinetobacter baumannii [15]) was at most 0.125 µg/mL, the “fold change (FC)” value (Escherichia coli [16]) was “>=4” and the MIC (Pseudomonas aeruginosa [17]) was 2 µg/mL. For the same compound, the “fold change (FC)” value (Acinetobacter baumannii [18]) was “>=4”, the MIC (Pseudomonas aeruginosa [19]) was 4 µg/mL and the MIC (Escherichia coli [20]) was 2 µg/mL. The MIC (Pseudomonas aeruginosa [21]) was at most 0.125 µg/mL, the MIC (Klebsiella pneumoniae [22]) was at most 0.125 µg/mL and the “fold change (FC)” value (Klebsiella pneumoniae [23]) was “>=4”. The “fold change (FC)” value (Acinetobacter baumannii [24]) was “>=4”, the MIC (Klebsiella pneumoniae [25]) was at most 0.125 µg/mL and the “fold change (FC)” value (Klebsiella pneumoniae [26]) was “>=4”. The “fold change (FC)” value (Pseudomonas aeruginosa [27]) was “>=4”, the “fold change (FC)” value (Pseudomonas aeruginosa [28]) was “>=4” and the MIC (Pseudomonas aeruginosa [29]) was 64 µg/mL (≈ 205 µM). For the same compound, the MIC (Acinetobacter baumannii [30]) was 0.125 µg/mL, the “fold change (FC)” value (Klebsiella pneumoniae [31]) was “>=4” and the “fold change (FC)” value (Pseudomonas aeruginosa [32]) was “>=4”. It also gave an MIC (Pseudomonas aeruginosa [33]) of over 128 µg/mL and an MIC (Acinetobacter baumannii [34]) of over 128 µg/mL.

— ChEMBL document CHEMBL5357066, “Development of Novel Membrane Disrupting Lipoguanidine Compounds Sensitizing Gram-Negative Bacteria to Antibiotics” (ACS Med Chem Lett, 2024)
